From ChEMBL document CHEMBL1155455 come the findings set out here.

Assay [1] relates to Rattus norvegicus. Kind of assay: Antidiuretic activity in sc dosed Sprague-Dawley rat assessed as inhibition of U50488-induced urine output administered immediately after water loading measured 5 hrs after first dose. The assay is classed as functional, organism-based. In outline:
(§1)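 Adult male Sprague-Dawley rats, groups of four. […] Urine collected hourly for 5 h in metabolic chambers, at week 0 and week 1 without redosing. Analysis by repeated-measures ANOVA and Dunnett's test.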

The subject of assay [2] is Rattus norvegicus. The experiment in a line: Antidiuretic activity in sc dosed Sprague-Dawley rat assessed as inhibition of U50488-induced urine output administered immediately after water loading measured after 5 hrs on week 1. The assay is classed as functional, organism-based. The method, boiled down:
as §1

The structures appear in SMILES notation. Calls of active or inactive are those of the source. The calls are words filed in the database; no cut-off is given here.

As to `CC(C)[C@@H](CN1CC[C@@](C)(c2cccc(O)c2)[C@@H](C)C1)NC(=O)[C@H]1Cc2ccc(O)cc2CN1`, the Activity entry in the assay with Rattus norvegicus [1] and with Rattus norvegicus [2] was “Dose-dependent effect” throughout.

As to `CC(C)[C@@H](CN1CC[C@@](C)(c2cccc(O)c2)[C@@H](C)C1)NC(=O)[C@@H]1CCc2cc(O)ccc2C1`, in the assay with Rattus norvegicus [1], the Activity result was “Dose-dependent effect”. Besides, the result in the assay with Rattus norvegicus [2] was inactive.
